1 molecule from ChEMBL document CHEMBL2417367 (Bioorg Med Chem, 2013) can be followed below.

As usually defined, the IC50 is the concentration at which inhibition is half-maximal. Higher therefore signals a need for much substance.

In test [1] the target is Epidermal growth factor receptor (Homo sapiens, UniProt P00533). The test can be described thus: Inhibition of EGFR (unknown origin) using poly(Glu,Tyr) as substrate after 30 mins by HTRF assay. A digest of the protocol:
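HTRF kinase assay with purified kinase protein on precoated poly(Glu,Tyr) 4:1 substrate (20 µg/mL). Buffer was 50 mM HEPES pH 7.0 with DTT, MgCl2, MnCl2 and 0.1% NaN3, plus ATP added from a 10 mM solution. Compounds were in 1% DMSO. Reaction ran 30 min at 25 °C and was stopped with Streptavidin-XL665 and TK antibody-cryptate. Read at 320/615 nm; % inhibition from max/min controls, IC50 from inhibition curves.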
(In TR-FRET formats the signal depends on donor and acceptor labels being close together.)

In test [2] the target is T1, Receptor-type tyrosine-protein kinase FLT3 (Homo sapiens, UniProt P36888).
T1 sequence (P36888 whole entry): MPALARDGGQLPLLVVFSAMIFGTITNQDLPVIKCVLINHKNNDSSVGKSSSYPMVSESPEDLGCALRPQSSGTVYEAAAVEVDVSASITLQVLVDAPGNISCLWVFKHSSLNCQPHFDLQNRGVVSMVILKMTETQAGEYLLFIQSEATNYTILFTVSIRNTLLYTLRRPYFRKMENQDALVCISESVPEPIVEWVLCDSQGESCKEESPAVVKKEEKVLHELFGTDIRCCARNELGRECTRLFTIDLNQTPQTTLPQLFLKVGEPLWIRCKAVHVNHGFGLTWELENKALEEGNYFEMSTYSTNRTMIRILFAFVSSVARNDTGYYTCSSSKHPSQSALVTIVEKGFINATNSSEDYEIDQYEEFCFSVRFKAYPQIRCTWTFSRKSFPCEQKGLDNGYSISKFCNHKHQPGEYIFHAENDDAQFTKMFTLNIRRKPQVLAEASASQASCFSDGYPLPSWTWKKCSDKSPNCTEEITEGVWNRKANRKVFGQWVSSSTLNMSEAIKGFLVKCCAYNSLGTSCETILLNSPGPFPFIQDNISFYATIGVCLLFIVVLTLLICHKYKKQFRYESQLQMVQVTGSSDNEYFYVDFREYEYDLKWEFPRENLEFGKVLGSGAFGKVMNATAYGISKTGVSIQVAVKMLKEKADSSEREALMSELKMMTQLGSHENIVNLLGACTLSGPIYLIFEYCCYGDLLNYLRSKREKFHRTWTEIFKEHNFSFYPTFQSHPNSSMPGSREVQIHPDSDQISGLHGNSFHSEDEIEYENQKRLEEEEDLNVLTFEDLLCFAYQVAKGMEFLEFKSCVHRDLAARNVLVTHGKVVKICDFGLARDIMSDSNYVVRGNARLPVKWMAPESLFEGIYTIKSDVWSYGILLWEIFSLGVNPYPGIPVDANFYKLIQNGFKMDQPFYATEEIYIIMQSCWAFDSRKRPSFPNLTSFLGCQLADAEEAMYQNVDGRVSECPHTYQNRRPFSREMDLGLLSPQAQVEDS
The test can be described thus: Inhibition of FLT-3 (unknown origin) using poly(Glu,Tyr) as substrate after 30 mins by HTRF assay. A digest of the protocol: (§1)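 HTRF kinase assay on plates precoated with poly(Glu,Tyr) 4:1 (20 µg/mL). ATP was added as a 10 mM solution in 50 mM HEPES pH 7.0 buffer with DTT, MgCl2, MnCl2 and 0.1% NaN3. Compounds were in 1% DMSO, and purified kinase started the reaction (30 min, 25 °C). Streptavidin-XL665/TK antibody cryptate stopped it, read at 320/615 nm. Inhibition was scaled to enzyme and no-enzyme controls; IC50 from curves.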

Test [3] addresses Mast/stem cell growth factor receptor Kit (Homo sapiens, UniProt P10721). The experiment in a line: Inhibition of c-KIT (unknown origin) using poly(Glu,Tyr) as substrate after 30 mins by HTRF assay. In short, it runs like this:
as §1

The target in test [4] is Platelet-derived growth factor receptor alpha (Homo sapiens, UniProt P16234). The experiment in a line: Inhibition of PDGFRalpha (unknown origin) using poly(Glu,Tyr) as substrate after 30 mins by HTRF assay. In short, it runs like this: as §1
Test [5] deals with Vascular endothelial growth factor receptor 2 (Homo sapiens, UniProt P35968). The test can be described thus: Inhibition of KDR (unknown origin) using poly(Glu,Tyr) as substrate after 30 mins by HTRF assay. In short, it runs like this:
as §1

For test [6], the target named is Macrophage-stimulating protein receptor (Homo sapiens, UniProt Q04912). The test can be described thus: Inhibition of RON (unknown origin) using poly(Glu,Tyr) as substrate after 30 mins by HTRF assay. A digest of the protocol: as §1
For the next test, the system named is MDA-MB-231. The test can be described thus: Cytotoxicity against human MDA-MB-231 cells after 72 hrs by MTT assay. In kind it is functional, cell-based. The conditions noted are these: MDA-MB-231, 72 h. A digest of the protocol: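 Cells were grown in MEM with 10% FBS. About 4×10^3 cells per well were seeded and incubated 24 h at 37 °C in 5% CO2. Compounds were then added at set final concentrations for 72 h. MTT (final 5 µg/mL) was added for 4 h at 37 °C, and formazan was dissolved in DMSO and read at 492 nm against a 630 nm reference. Each line was tested three times; IC50 is mean ± SD.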
On the technique in general: Tetrazolium assays rely on reduction of a dye to a coloured formazan, in cell work by metabolically active cells.

For the next test, the system named is A549. The experiment in a line: Cytotoxicity against human A549 cells after 72 hrs by MTT assay. Type of test: functional, cell-based. To be noted: A549, 72 h.
The next test concerns SMMC-7721. The test can be described thus: cells. The conditions noted are these: Homo sapiens, SMMC-7721, 72 h.
In a further test the test system is NCI-H460. The experiment in a line: cells. To be noted: Homo sapiens, NCI-H460, 72 h.
A short description of the next test: cells. The conditions noted are these: Homo sapiens, U-87 MG, 72 h.
The next test relates to HT-29. The experiment in a line: cells. The conditions noted are these: Homo sapiens, HT-29, 72 h.
A further test concerns MKN-45. The test can be described thus: cells. The conditions noted are these: Homo sapiens, MKN-45, 72 h.

Platelet-derived growth factor receptor alpha, sequence (P16234 whole entry): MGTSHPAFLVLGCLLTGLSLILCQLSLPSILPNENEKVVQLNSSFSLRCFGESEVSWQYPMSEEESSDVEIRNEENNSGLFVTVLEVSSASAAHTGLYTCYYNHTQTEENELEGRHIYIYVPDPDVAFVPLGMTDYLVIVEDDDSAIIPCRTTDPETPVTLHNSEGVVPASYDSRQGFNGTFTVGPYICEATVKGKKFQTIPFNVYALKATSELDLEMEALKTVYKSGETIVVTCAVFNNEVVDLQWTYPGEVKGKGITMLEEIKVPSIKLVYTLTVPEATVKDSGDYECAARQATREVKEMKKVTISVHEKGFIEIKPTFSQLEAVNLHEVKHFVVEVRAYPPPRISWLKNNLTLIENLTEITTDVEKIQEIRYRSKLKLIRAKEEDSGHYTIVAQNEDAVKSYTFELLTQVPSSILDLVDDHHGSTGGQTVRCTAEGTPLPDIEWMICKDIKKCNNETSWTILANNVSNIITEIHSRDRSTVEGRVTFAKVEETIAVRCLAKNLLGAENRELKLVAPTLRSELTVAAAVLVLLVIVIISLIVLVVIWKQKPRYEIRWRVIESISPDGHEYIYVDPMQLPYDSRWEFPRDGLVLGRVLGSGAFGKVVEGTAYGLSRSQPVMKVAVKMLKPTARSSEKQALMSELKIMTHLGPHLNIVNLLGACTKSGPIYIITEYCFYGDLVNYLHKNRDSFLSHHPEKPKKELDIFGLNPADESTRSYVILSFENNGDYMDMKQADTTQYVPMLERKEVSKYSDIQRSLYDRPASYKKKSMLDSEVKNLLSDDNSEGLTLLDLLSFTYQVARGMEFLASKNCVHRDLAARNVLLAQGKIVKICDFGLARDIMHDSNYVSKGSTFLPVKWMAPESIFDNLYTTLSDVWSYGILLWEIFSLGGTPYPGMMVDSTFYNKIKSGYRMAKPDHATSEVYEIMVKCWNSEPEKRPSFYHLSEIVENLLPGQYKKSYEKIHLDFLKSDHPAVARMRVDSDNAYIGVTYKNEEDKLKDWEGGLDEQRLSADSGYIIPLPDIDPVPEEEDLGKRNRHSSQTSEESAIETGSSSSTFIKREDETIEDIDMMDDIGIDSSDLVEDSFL
Mast/stem cell growth factor receptor Kit, sequence (P10721 whole entry): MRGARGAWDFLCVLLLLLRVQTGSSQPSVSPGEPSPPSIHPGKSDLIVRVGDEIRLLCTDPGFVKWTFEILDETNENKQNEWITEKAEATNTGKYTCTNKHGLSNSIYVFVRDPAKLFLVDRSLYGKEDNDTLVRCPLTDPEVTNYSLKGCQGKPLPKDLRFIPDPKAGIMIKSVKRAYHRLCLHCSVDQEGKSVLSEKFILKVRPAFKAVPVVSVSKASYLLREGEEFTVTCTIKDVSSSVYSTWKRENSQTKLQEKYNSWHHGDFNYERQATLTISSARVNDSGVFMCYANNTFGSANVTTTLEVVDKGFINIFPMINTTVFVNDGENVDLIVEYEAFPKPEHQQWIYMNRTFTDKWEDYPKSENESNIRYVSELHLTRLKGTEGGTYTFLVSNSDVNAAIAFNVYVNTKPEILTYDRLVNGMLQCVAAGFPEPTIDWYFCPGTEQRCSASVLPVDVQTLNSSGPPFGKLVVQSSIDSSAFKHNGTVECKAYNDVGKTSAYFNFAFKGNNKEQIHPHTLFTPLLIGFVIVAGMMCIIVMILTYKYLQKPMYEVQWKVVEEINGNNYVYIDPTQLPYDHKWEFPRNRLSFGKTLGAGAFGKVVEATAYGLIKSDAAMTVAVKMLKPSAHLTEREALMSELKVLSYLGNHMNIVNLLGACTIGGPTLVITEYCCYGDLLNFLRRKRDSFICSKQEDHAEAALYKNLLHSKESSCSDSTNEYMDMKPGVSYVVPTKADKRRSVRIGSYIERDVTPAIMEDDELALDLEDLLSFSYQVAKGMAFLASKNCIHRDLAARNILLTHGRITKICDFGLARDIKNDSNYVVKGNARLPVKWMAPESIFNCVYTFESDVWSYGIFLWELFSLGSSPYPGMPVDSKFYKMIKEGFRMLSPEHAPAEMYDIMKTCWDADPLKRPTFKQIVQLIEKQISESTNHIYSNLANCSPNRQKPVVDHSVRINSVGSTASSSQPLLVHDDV
Epidermal growth factor receptor, sequence (P00533 whole entry): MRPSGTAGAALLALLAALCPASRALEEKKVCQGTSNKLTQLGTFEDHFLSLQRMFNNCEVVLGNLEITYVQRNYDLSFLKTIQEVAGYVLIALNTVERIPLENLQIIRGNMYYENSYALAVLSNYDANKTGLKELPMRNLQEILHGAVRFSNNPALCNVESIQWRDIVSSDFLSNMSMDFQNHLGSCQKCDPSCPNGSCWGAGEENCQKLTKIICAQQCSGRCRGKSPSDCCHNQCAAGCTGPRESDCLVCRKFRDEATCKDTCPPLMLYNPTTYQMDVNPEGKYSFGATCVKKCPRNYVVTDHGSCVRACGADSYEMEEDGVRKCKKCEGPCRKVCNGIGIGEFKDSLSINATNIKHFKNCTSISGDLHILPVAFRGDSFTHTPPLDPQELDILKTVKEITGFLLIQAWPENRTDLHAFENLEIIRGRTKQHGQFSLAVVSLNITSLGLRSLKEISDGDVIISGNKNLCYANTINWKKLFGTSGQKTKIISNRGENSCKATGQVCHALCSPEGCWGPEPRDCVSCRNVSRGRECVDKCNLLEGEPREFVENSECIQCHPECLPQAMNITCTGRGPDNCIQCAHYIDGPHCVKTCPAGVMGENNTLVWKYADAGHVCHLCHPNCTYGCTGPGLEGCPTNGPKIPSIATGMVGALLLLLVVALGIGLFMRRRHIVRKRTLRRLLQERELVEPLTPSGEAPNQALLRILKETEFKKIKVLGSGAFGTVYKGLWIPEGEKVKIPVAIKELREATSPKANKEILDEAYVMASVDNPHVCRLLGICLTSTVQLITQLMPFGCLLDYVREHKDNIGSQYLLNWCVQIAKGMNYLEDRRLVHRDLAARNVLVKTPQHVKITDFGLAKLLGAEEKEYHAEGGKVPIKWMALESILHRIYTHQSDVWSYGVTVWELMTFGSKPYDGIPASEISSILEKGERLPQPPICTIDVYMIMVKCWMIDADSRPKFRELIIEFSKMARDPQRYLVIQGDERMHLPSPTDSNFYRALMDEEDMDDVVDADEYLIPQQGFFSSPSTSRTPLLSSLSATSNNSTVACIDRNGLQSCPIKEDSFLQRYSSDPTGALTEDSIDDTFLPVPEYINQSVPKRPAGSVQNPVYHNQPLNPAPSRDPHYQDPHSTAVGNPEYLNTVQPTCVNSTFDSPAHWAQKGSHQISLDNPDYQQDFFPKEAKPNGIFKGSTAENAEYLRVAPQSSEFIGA
Macrophage-stimulating protein receptor, sequence (Q04912 25-304 limits assumed): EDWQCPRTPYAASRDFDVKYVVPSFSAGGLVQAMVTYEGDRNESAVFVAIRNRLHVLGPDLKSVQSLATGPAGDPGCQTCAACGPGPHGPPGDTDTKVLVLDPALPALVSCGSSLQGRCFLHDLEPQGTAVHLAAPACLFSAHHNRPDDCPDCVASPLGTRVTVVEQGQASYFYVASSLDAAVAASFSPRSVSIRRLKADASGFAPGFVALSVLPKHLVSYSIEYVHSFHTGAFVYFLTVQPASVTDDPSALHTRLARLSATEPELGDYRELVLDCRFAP
Macrophage-stimulating protein receptor, sequence (Q04912 310-1400 limits assumed): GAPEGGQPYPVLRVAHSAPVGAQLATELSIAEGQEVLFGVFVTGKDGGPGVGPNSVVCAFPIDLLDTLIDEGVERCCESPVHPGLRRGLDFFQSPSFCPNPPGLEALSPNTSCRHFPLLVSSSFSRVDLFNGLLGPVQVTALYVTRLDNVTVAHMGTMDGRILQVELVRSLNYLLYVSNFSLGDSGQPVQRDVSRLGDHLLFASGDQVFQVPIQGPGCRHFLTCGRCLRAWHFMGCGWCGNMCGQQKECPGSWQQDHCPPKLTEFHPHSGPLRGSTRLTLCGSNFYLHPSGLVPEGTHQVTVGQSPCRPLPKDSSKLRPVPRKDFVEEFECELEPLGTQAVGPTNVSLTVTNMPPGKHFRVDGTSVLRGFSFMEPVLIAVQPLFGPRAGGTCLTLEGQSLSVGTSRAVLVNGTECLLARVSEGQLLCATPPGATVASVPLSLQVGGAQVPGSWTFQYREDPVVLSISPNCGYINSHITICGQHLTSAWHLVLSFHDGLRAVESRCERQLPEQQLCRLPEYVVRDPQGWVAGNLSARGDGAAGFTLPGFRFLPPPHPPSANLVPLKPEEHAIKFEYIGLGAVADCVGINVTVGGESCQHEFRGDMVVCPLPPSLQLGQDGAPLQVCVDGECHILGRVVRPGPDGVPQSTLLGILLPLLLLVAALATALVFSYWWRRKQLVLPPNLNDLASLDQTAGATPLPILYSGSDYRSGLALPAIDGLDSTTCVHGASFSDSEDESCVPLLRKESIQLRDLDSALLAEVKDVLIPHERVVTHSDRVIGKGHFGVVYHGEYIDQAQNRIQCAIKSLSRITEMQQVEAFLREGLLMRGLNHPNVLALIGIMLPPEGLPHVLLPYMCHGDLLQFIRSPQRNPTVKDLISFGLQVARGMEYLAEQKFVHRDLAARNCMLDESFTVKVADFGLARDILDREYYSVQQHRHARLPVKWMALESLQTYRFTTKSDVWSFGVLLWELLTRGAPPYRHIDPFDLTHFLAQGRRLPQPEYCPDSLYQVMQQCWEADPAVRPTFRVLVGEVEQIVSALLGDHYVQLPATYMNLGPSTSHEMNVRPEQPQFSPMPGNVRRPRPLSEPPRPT

`COc1cc2c(Oc3ccc(NC(=O)N/N=C/c4ccc(F)cc4F)cc3F)ccnc2cc1OCCCN1CCC(C)CC1`: the IC50 in test [1] was more than 100000 nM; in test [2], 380 nM; in test [3], 230 nM; in [4], 390 nM; in test [5], 690 nM; in test [6], 18.7 nM. Also, the IC50 with MDA-MB-231 was 1100 nM; in the test on A549, 80 nM; with SMMC-7721, 290 nM; with NCI-H460 it was 57 nM; in the test “cells”, 9.7 nM; with HT-29, 80 nM. Moreover, the IC50 in the test with MKN-45 is 510 nM.
